According to paper PMC3920694 (Iranian Journal of Pharmaceutical Research : IJPR, 2013):
Where two headings read alike, the source gives them in different places.

Tests used:
[1] = system: HL60 (Human promylocyteic leukemia); assay: LDH assay cytotoxicity, HL60; type: cell-based; settings: HL-60, read-out: IC50 HL60
[2] = system: K562 (Human chronic myelogenom leukemia); assay: LDH assay cytotoxicity, K562; type: cell-based; settings: K562, read-out: IC50 K562
[3] = system: cancer cell lines (PC3, HT29, Hela, HL60, Jurkat, K562, MCF7, HepG2); assay: LDH assay cytotoxicity, span over the eight cancer cell lines; type: cell-based; settings: Homo sapiens, read-out: IC50 on cancer cell lines (range over the eight lines)
Outline: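 Cells grown in DMEM with 10% FBS and penicillin/streptomycin at 37°C, 5% CO2. Test compound at 1, 5, 10, 25, 50 and 100 μM for 24 and 48 h. Medium transferred and mixed with LDH reagent plus catalyst (1:45), 30 min in the dark at room temperature. Absorbance read at 490 nm with 630 nm background subtraction. Cell-free medium served as negative control.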

[4] = system: HUVEC (Human umbilical vein endothelial cell); assay: LDH assay cytotoxicity, HUVEC; type: cell-based; settings: read-out: IC50 HUVEC
[5] = system: Hela (Human cervix carcinoma); assay: LDH assay cytotoxicity, Hela; type: cell-based; settings: read-out: IC50 Hela
[6] = system: HT29 (Human colon carcinoma); assay: LDH assay cytotoxicity, HT29; type: cell-based; settings: HT-29, read-out: IC50 HT29
[7] = system: HepG2 (Human hepatocyte cancer cell line); assay: LDH assay cytotoxicity, HepG2; type: cell-based; settings: HepG2, read-out: IC50 HepG2
[8] = system: Jurkat (Human Acute T-cell leukemia); assay: cells; type: cell-based; settings: read-out: IC50 Jurkat
[9] = system: PC3 (Human prostate adenocarcinoma); assay: LDH assay cytotoxicity, PC3; type: cell-based
[10] = system: leukemia cell lines (HL60, K562 and Jurkat); assay: Trypan blue exclusion, leukemia cell lines; type: cell-based, Human; settings: 48 h; compared with structural isomer A; Figures 7-9
[11] = system: PC3 (Human prostate adenocarcinoma); assay: Trypan blue exclusion, PC3; type: cell-based; settings: 48 h; Figure 4
Outline: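 Cells kept in DMEM with 10% FBS and antibiotics at 37°C, 5% CO2. About 0.75 × 10^5 cells/mL were seeded in 6-well plates and exposed to test compound at several concentrations for 48 h. Cells were then collected, resuspended in 0.4% trypan blue, and unstained cells counted by inverted microscopy. Percent viability was expressed relative to a temozolomide reference control.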

[12] = system: MCF7 (Human breast adenocarcinoma); assay: LDH assay cytotoxicity, MCF7; type: cell-based
[13] = Homo sapiens, read-out: IC50 PC3, LDH assay, incubation 24 and 48 h described

SMILES | IC50 [1] [nM] | IC50 [2] [nM] | IC50 [3] [nM] | IC50 [4] [nM] | IC50 [5] [nM] | IC50 [6] [nM] | IC50 [7] [nM] | IC50 [8] [nM] | IC50 [9, 13] [nM] | effectiveness on leukemia cell lines (HL60, K562 and Jurkat) by trypan blue exclusion [10] | cytotoxic activity on PC3 by trypan blue exclusion [11] | IC50 ([12]; read-out: IC50 MCF7, LDH assay, incubation 24 and 48 h described) [nM] | IC50 ([9]; read-out: IC50 PC3, LDH assay, incubation 24 and 48 h described) [nM] | IC50 ([12]; Homo sapiens, MCF7, read-out: IC50 MCF7) [nM] | IC50 ([9]; Homo sapiens, read-out: IC50 PC3) [nM]
O=[N+]([O-])c1ccc(N=NNCCO)cc1 [E, 1-(4-nitrophenyl)-3-(2-hydroxyethyl)triazene] | 2810 ± 990 | 9870 ± 2080 | 3000 to 15500 | 5050 ± 1800 | 15500 ± 3010 | 8250 ± 2200 | 4200 ± 1200 | 4500 ± 1670 | 3000 ± 1010 |  |  |  |  |  | 
O=[N+]([O-])c1ccc(N=NNc2ccccc2O)cc1 [B, 1-(4-nitrophenyl)-3-(2-hydroxyphenyl)triazene] | 1360 ± 340 | 1130 ± 670 |  | 3220 ± 1100 | 4200 ± 1400 | 3370 ± 1650 | 1890 ± 780 | 1050 ± 980 | 3290 ± 1300 | more effective |  |  |  |  | 
COc1ccccc1N=NNc1ccccc1OC [F, 1,3-Bis(2-methoxyphenyl)triazene] | 1300 ± 500 | 1660 ± 490 |  | 4590 ± 1760 | 6850 ± 2800 | 2260 ± 1520 | 1450 ± 650 | 1610 ± 900 | 7000 ± 2200 |  |  |  |  |  | 
Cn1nnc2c(C(N)=O)ncn2c1=O [TMZ, Temozolomide, reference compound] | 3540 ± 1560 | 3820 ± 1600 |  | 4850 ± 1780 | 8880 ± 2200 | 17200 ± 3200 | 2590 ± 1300 | 2070 ± 1340 | 1390 ± 690 |  |  |  |  |  | 
CCOc1ccccc1N=NNc1ccccc1OCC [C, 1,3-bis(2-ethoxyphenyl)triazene] | 2620 ± 960 | 1660 ± 800 | 560 to 3330 | 12600 ± 2800 | 2540 ± 1200 | 2550 ± 1330 | 3330 ± 1300 | 1690 ± 1020 | 590 |  | high | 590 ± 120 | 560 ± 200 |  | 
c1ccc(N=NNc2ccccc2)cc1 [G, 1,3-diphenyltriazene] | 3400 ± 1960 | 6330 ± 2410 |  | 7430 ± 2100 | 4880 ± 1500 | 9400 ± 2300 | 3940 ± 1450 | 5530 ± 1440 |  |  |  |  |  | 1570 ± 340 | 4130 ± 1800
N#Cc1ccccc1N=NNc1ccccc1C#N [D, 1,3-bis (2-cyanophenyl) triazene] | 1340 ± 440 | 1040 ± 380 |  | 1140 ± 400 | 2390 ± 1350 | 2030 ± 1050 | 1490 ± 420 | 1440 ± 710 | 1040 ± 110 |  |  |  |  |  | 
O=[N+]([O-])c1ccc(N=NNc2cccc(O)c2)cc1 [A, 1-(4-nitrophenyl)-3-(3-hydroxyphenyl)triazene] | 2300 ± 510 | 2100 ± 700 |  | 4400 ± 1310 | 8870 ± 2100 | 2820 ± 490 | 1120 ± 300 | 1200 ± 400 | 1240 ± 200 |  |  |  |  |  | 
